Laboratory results: ChEMBL document CHEMBL5143539, “Synthesis and evaluation of dual-action kanglemycin-fluoroquinolone hybrid antibiotics” (Bioorg Med Chem Lett, 2022)
Converted amounts (≈) assume the structure as drawn.

How the values were obtained:
Staphylococcus aureus [1] = test: Antibacterial activity against rifampicin resistant Staphylococcus aureus harboring RpoBH481Y mutant assessed as inhibition of bacterial growth; type: functional
Staphylococcus aureus [2] = test: Antibacterial activity against wild type Staphylococcus aureus assessed as inhibition of bacterial growth; type: functional
Staphylococcus aureus [3] = test: Antibacterial activity against ciprofloxacin resistant Staphylococcus aureus harboring ParCS80F and GyrAS84L double mutant assessed as inhibition of bacterial growth; type: functional
Staphylococcus aureus [4] = test: Antibacterial activity against Staphylococcus aureus harboring RpoBH481Y/ParCS80F/GyrAS84L triple mutant assessed as inhibition of bacterial growth; type: functional
Escherichia coli = test: Antibacterial activity against Escherichia coli assessed as inhibition of bacterial growth; type: functional
Outline: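 Run in duplicate, with the same result obtained in each trial.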

HEK293 = test: Cytotoxicity against HEK293 cells; type: toxicity, cell-based, Homo sapiens

**Q.** How did the MIC (Staphylococcus aureus [1]) turn out when `CC(=O)O[C@H]1[C@H](C)[C@H](O)[C@H](C)[C@@H](O)[C@@H](C(C)OC(=O)C(C)(C)CC(=O)O)/C=C/C=C(/C)C(=O)Nc2c3oc4cc(NCCCCCCCCC(=O)N5Cc6cc(-c7ccc8c(=O)c(C(=O)O)cn(C9CC9)c8c7OC(F)F)ccc6[C@H]5C)cc(O)c4nc-3c3c4c(c(C)c(O)c3c2=O)O[C@](C)(O/C=C/[C@H](O[C@H]2C[C@@H]3OCO[C@@H]3[C@@H](C)O2)[C@H]1C)C4=O` (stereo not given in full) was run?
**A.** 8 µg/mL (≈ 4.8 µM)

**Q.** What about the MIC (Staphylococcus aureus [2]) of the same molecule?
**A.** 4 µg/mL (≈ 2.4 µM)

**Q.** And the MIC (Staphylococcus aureus [3])?
**A.** 4 µg/mL (≈ 2.4 µM)

**Q.** What about the MIC (Staphylococcus aureus [4]) of the same molecule?
**A.** > 64 µg/mL

**Q.** And the MIC (Escherichia coli)?
**A.** > 64 µg/mL

**Q.** What about the IC50 (HEK293) of the same molecule?
**A.** > 64 µg/mL

**Q.** With `CC(=O)O[C@H]1[C@H](C)[C@H](O)[C@H](C)[C@@H](O)[C@@H](C(C)OC(=O)C(C)(C)CC(=O)O)/C=C/C=C(/C)C(=O)Nc2c3oc4cc(NCCCCCC(=O)N5Cc6cc(-c7ccc8c(=O)c(C(=O)O)cn(C9CC9)c8c7OC(F)F)ccc6[C@H]5C)cc(O)c4nc-3c3c4c(c(C)c(O)c3c2=O)O[C@](C)(O/C=C/[C@H](O[C@H]2C[C@@H]3OCO[C@@H]3[C@@H](C)O2)[C@H]1C)C4=O` (stereo not given in full) as the molecule, how does the MIC (Staphylococcus aureus [1]) read?
**A.** 4 µg/mL (≈ 2.46 µM)

**Q.** What about the MIC (Staphylococcus aureus [2]) of the same molecule?
**A.** 1 µg/mL (≈ 0.615 µM)

**Q.** What about the MIC (Staphylococcus aureus [3]) of the same molecule?
**A.** 2 µg/mL (≈ 1.23 µM)

**Q.** And the MIC (Staphylococcus aureus [4])?
**A.** > 64 µg/mL

**Q.** What about the MIC (Escherichia coli) of the same molecule?
**A.** > 64 µg/mL

**Q.** What about the IC50 (HEK293) of the same molecule?
**A.** > 64 µg/mL

**Q.** What does the source list for `CC(=O)O[C@H]1[C@H](C)[C@H](O)[C@H](C)[C@@H](O)[C@@H](C(C)OC(=O)C(C)(C)CC(=O)O)/C=C/C=C(/C)C(=O)Nc2c3oc4cc(NCCCN5Cc6cc(-c7ccc8c(=O)c(C(=O)O)cn(C9CC9)c8c7OC(F)F)ccc6[C@H]5C)cc(O)c4nc-3c3c4c(c(C)c(O)c3c2=O)O[C@](C)(O/C=C/[C@H](O[C@H]2C[C@@H]3OCO[C@@H]3[C@@H](C)O2)[C@H]1C)C4=O` (stereo not given in full)?
**A.** MIC (Staphylococcus aureus [1]): 8 µg/mL (≈ 5.1 µM); MIC (Staphylococcus aureus [2]): 4 µg/mL (≈ 2.55 µM); MIC (Staphylococcus aureus [3]): 16 µg/mL (≈ 10.2 µM); MIC (Staphylococcus aureus [4]): > 64 µg/mL; MIC (Escherichia coli): > 64 µg/mL; IC50 (HEK293): > 64 µg/mL

**Q.** With `CC(=O)O[C@H]1[C@H](C)[C@H](O)[C@H](C)[C@@H](O)[C@@H](C(C)OC(=O)C(C)(C)CC(=O)O)/C=C/C=C(/C)C(=O)Nc2c3oc4cc(NCCCN5CCN(c6cc7c(cc6F)c(=O)c(C(=O)O)cn7C6CC6)CC5)cc(O)c4nc-3c3c4c(c(C)c(O)c3c2=O)O[C@](C)(O/C=C/[C@H](O[C@H]2C[C@@H]3OCO[C@@H]3[C@@H](C)O2)[C@H]1C)C4=O` (stereo not given in full) as the molecule, how does the MIC (Staphylococcus aureus [1]) read?
**A.** 8 µg/mL (≈ 5.43 µM)

**Q.** What about the MIC (Staphylococcus aureus [2]) of the same molecule?
**A.** 4 µg/mL (≈ 2.71 µM)

**Q.** What about the MIC (Staphylococcus aureus [3]) of the same molecule?
**A.** 4 µg/mL (≈ 2.71 µM)

**Q.** What about the MIC (Staphylococcus aureus [4]) of the same molecule?
**A.** > 64 µg/mL

**Q.** What about the MIC (Escherichia coli) of the same molecule?
**A.** 16 µg/mL (≈ 10.9 µM)

**Q.** What about the IC50 (HEK293) of the same molecule?
**A.** 44 µg/mL (≈ 29.9 µM)

**Q.** `CC(=O)O[C@H]1[C@H](C)[C@H](O)[C@H](C)[C@@H](O)[C@@H](C(C)OC(=O)C(C)(C)CC(=O)O)/C=C/C=C(/C)C(=O)Nc2c3oc4cc(NCCCNC5(c6c(F)cc7c(=O)c(C(=O)O)cn8c7c6OC[C@@H]8C)CC5)cc(O)c4nc-3c3c4c(c(C)c(O)c3c2=O)O[C@](C)(O/C=C/[C@H](O[C@H]2C[C@@H]3OCO[C@@H]3[C@@H](C)O2)[C@H]1C)C4=O` (stereo not given in full) was tested. Which MIC (Staphylococcus aureus [1]) did it give?
**A.** > 64 µg/mL

**Q.** And the MIC (Staphylococcus aureus [2])?
**A.** 4 µg/mL (≈ 2.74 µM)

**Q.** And the MIC (Staphylococcus aureus [3])?
**A.** 4 µg/mL (≈ 2.74 µM)

**Q.** What about the MIC (Staphylococcus aureus [4]) of the same molecule?
**A.** > 64 µg/mL

**Q.** And the MIC (Escherichia coli)?
**A.** 64 µg/mL (≈ 43.8 µM)

**Q.** And the IC50 (HEK293)?
**A.** > 64 µg/mL

**Q.** With `CC(=O)O[C@H]1[C@H](C)[C@H](O)[C@H](C)[C@@H](O)[C@@H](C(C)OC(=O)C(C)(C)CC(=O)O)/C=C/C=C(/C)C(=O)Nc2c3oc4cc(N5CCCn6nc(C(=O)N7Cc8cc(-c9ccc%10c(=O)c(C(=O)O)cn(C%11CC%11)c%10c9OC(F)F)ccc8[C@H]7C)cc6C5)cc(O)c4nc-3c3c4c(c(C)c(O)c3c2=O)O[C@](C)(O/C=C/[C@H](O[C@H]2C[C@@H]3OCO[C@@H]3[C@@H](C)O2)[C@H]1C)C4=O` (stereo not given in full) as the molecule, how does the MIC (Staphylococcus aureus [1]) read?
**A.** > 64 µg/mL

**Q.** What about the MIC (Staphylococcus aureus [2]) of the same molecule?
**A.** 16 µg/mL (≈ 9.55 µM)

**Q.** And the MIC (Staphylococcus aureus [3])?
**A.** 16 µg/mL (≈ 9.55 µM)

**Q.** What about the MIC (Staphylococcus aureus [4]) of the same molecule?
**A.** > 64 µg/mL

**Q.** And the MIC (Escherichia coli)?
**A.** > 64 µg/mL

**Q.** What about the IC50 (HEK293) of the same molecule?
**A.** > 64 µg/mL

**Q.** `COc1c(N2CCCC(N(C)CCCNc3cc(O)c4nc5c6c7c8c(C)c(O)c6c(=O)c(c-5oc4c3)NC(=O)/C(C)=C\C=C\[C@H](C(C)OC(=O)C(C)(C)CC(=O)O)[C@H](O)[C@@H](C)[C@@H](O)[C@@H](C)[C@H](OC(C)=O)[C@H](C)[C@@H](O[C@H]3C[C@@H]4OCO[C@@H]4[C@@H](C)O3)/C=C/O[C@@](C)(O8)C7=O)C2)c(F)cc2c(=O)c(C(=O)O)cn(C3CC3)c12` (stereo not given in full) was tested. Which MIC (Staphylococcus aureus [1]) did it give?
**A.** 16 µg/mL (≈ 10.4 µM)

**Q.** What about the MIC (Staphylococcus aureus [2]) of the same molecule?
**A.** 8 µg/mL (≈ 5.22 µM)

**Q.** And the MIC (Staphylococcus aureus [3])?
**A.** 8 µg/mL (≈ 5.22 µM)

**Q.** And the MIC (Staphylococcus aureus [4])?
**A.** > 64 µg/mL

**Q.** What about the MIC (Escherichia coli) of the same molecule?
**A.** > 64 µg/mL

**Q.** What about the IC50 (HEK293) of the same molecule?
**A.** > 64 µg/mL

**Q.** `CC(=O)O[C@H]1[C@H](C)[C@H](O)[C@H](C)[C@@H](O)[C@@H](C(C)OC(=O)C(C)(C)CC(=O)O)/C=C/C=C(/C)C(=O)Nc2c3oc4cc(N5CCC(CCCC(=O)N6Cc7cc(-c8ccc9c(=O)c(C(=O)O)cn(C%10CC%10)c9c8OC(F)F)ccc7[C@H]6C)CC5)cc(O)c4nc-3c3c4c(c(C)c(O)c3c2=O)O[C@](C)(O/C=C/[C@H](O[C@H]2C[C@@H]3OCO[C@@H]3[C@@H](C)O2)[C@H]1C)C4=O` (stereo not given in full) was tested. Which MIC (Staphylococcus aureus [1]) did it give?
**A.** > 64 µg/mL

**Q.** What about the MIC (Staphylococcus aureus [2]) of the same molecule?
**A.** 64 µg/mL (≈ 38.4 µM)

**Q.** And the MIC (Staphylococcus aureus [3])?
**A.** 64 µg/mL (≈ 38.4 µM)

**Q.** What about the MIC (Staphylococcus aureus [4]) of the same molecule?
**A.** > 64 µg/mL

**Q.** What about the MIC (Escherichia coli) of the same molecule?
**A.** > 64 µg/mL

**Q.** What about the IC50 (HEK293) of the same molecule?
**A.** > 64 µg/mL

**Q.** What does the source list for `COc1c(N2C[C@@H]3CCCN(CCCNc4cc(O)c5nc6c7c8c9c(C)c(O)c7c(=O)c(c-6oc5c4)NC(=O)/C(C)=C\C=C\[C@H](C(C)OC(=O)C(C)(C)CC(=O)O)[C@H](O)[C@@H](C)[C@@H](O)[C@@H](C)[C@H](OC(C)=O)[C@H](C)[C@@H](O[C@H]4C[C@@H]5OCO[C@@H]5[C@@H](C)O4)/C=C/O[C@@](C)(O9)C8=O)[C@@H]3C2)c(F)cc2c(=O)c(C(=O)O)cn(C3CC3)c12` (stereo not given in full)?
**A.** MIC (Staphylococcus aureus [1]): 16 µg/mL (≈ 10.4 µM); MIC (Staphylococcus aureus [2]): 1 µg/mL (≈ 0.648 µM); MIC (Staphylococcus aureus [3]): 1 µg/mL (≈ 0.648 µM); MIC (Staphylococcus aureus [4]): > 64 µg/mL; MIC (Escherichia coli): > 64 µg/mL; IC50 (HEK293): 38 µg/mL (≈ 24.6 µM)

**Q.** Which MIC (Staphylococcus aureus [1]) does the source give for `COc1c(N2C[C@@H]3CCCN(c4cc(O)c5nc6c7c8c9c(C)c(O)c7c(=O)c(c-6oc5c4)NC(=O)/C(C)=C\C=C\[C@H](C(C)OC(=O)C(C)(C)CC(=O)O)[C@H](O)[C@@H](C)[C@@H](O)[C@@H](C)[C@H](OC(C)=O)[C@H](C)[C@@H](O[C@H]4C[C@@H]5OCO[C@@H]5[C@@H](C)O4)/C=C/O[C@@](C)(O9)C8=O)[C@@H]3C2)c(F)cc2c(=O)c(C(=O)O)cn(C3CC3)c12` (stereo not given in full) here?
**A.** 8 µg/mL (≈ 5.38 µM)

**Q.** And the MIC (Staphylococcus aureus [2])?
**A.** 0.5 µg/mL (≈ 0.336 µM)

**Q.** And the MIC (Staphylococcus aureus [3])?
**A.** 0.5 µg/mL (≈ 0.336 µM)

**Q.** And the MIC (Staphylococcus aureus [4])?
**A.** > 64 µg/mL

**Q.** What about the MIC (Escherichia coli) of the same molecule?
**A.** 32 µg/mL (≈ 21.5 µM)

**Q.** What about the IC50 (HEK293) of the same molecule?
**A.** > 64 µg/mL
